From ChEMBL document CHEMBL1152315, “Benzophenone derivatives from the fruits of Garcinia multiflora and their anti-inflammatory activity” (J Nat Prod, 2009)

Assay: Antiinflammatory activity in human neutrophils assessed as inhibition of fMet-Leu-Phe/Cytochalasin B-induced elastase release treated 5 mins before fMet-Leu-Phe/Cytochalasin B challenge
Format: functional, cell-based
Details: Neutrophil
Method in brief: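 Neutrophils from venous blood of healthy adult donors (20-28 y), isolated by dextran sedimentation, Ficoll Hypaque and hypotonic erythrocyte lysis; 6 × 10^5/mL with MeO-Suc-Ala-Ala-Pro-Val-p-nitroanilide substrate (100 µM), 37 °C for 2 min, then compound for 5 min. Stimulated with fMLP (100 nM)/CB (0.5 µg/mL). Absorbance at 405 nm monitored continuously; expressed as percent of drug-free activated control.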

| IC50 [µM] | SMILES |
| --- | --- |
| > 30 | COc1cc2ccc(=O)oc2c(OC)c1OC [FRAXIDIN METHYL ETHER] |
| > 30 | CC[C@H](CC[C@@H](C)[C@H]1CC[C@H]2[C@@H]3CC=C4CC(=O)CC[C@]4(C)[C@H]3CC[C@]12C)C(C)C [BETA-SITOSTENONE] |
| 0.14 | C=C(C)[C@@H](CC=C(C)C)C[C@@]12C[C@@H](CC=C(C)C)C(C)(C)[C@]3(C=CC(C)(C)OC3=C(C(=O)c3ccccc3)C1=O)C2=O [GARCIMULTIFLORONE B] |
| > 30 | COc1cc2ccc(=O)oc2cc1OC [SCOPARONE] |
| 12.1 | C=C(C)[C@@H](CC=C(C)C)C[C@@]12C[C@H]3C[C@@H](C(C)(C)O)[C@](C(=O)c4ccccc4)(C1=O)C(=O)[C@@](CC(O)C(C)(C)O)(C2=O)C3(C)C (some centres not stated) [GARCIMULTIFLORONE C] |
| > 30 | CC(C)=CCC/C(C)=C/CC/C(C)=C/CC/C=C(\C)CC/C=C(\C)CCC=C(C)C [SQUALENE] |
| 4.65 | CC(C)=CCC1=C2OC(C)(C)[C@@H](CC=C(C)C)C[C@@]23C[C@@H](CC=C(C)C)C(C)(C)[C@@](C(=O)c2ccccc2)(C1=O)C3=O [GARCIMULTIFLORONE A] |
| 0.86 | C=C(C)[C@@H](CC=C(C)C)C[C@@]12C[C@@H](CC=C(C)C)C(C)(C)[C@]3(C=CC(C)(C)OC3=C(C(=O)c3cccc(O)c3)C1=O)C2=O [13-HYDROXYGARCIMULTIFLORONE B] |
| 1.16 | CC(C)=CC[C@H]1C[C@@]23C[C@@H](CC=C(C)C)C(C)(C)[C@@](CC=C(C)C)(C(=O)C(C(=O)c4ccccc4)=C2OC1(C)C)C3=O |
| 15.1 | CC(C)=CCC/C(C)=C/CC/C(C)=C/CC[C@]1(C)CCc2cc(O)cc(C)c2O1 [DELTA-TOCOTRIENOL] |

| SMILES | IC50 [µM] |
| --- | --- |
| O=S(=O)(F)Cc1ccccc1 [PHENYLMETHYLSULFONYLFLUORIDE] | 204 |

Assay: Antiinflammatory activity in human neutrophils assessed as inhibition of fMet-Leu-Phe/Cytochalasin B-induced superoxide anion generation treated 5 mins before fMet-Leu-Phe/Cytochalasin B challenge by spectrophotometry
Format: functional, cell-based
Details: Neutrophil
Method in brief: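 Donor neutrophils (6 × 10^5/mL, Ca2+-free HBSS pH 7.4) were given 0.5 mg/mL ferricytochrome c and 1 mM Ca2+, held at 37 °C for 2 min, then exposed to compound (10-0.01 µg/mL) or DMSO for 5 min. Cytochalasin B (1 µg/mL) was added for 3 min, then fMLP (100 nM) for 10 min. SOD-inhibitable cytochrome c reduction was read at 550 nm (ε 21.1/mM/10 mm).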

| IC50 [µM] | SMILES |
| --- | --- |
| > 30 | COc1cc2ccc(=O)oc2c(OC)c1OC [FRAXIDIN METHYL ETHER] |
| > 30 | CC[C@H](CC[C@@H](C)[C@H]1CC[C@H]2[C@@H]3CC=C4CC(=O)CC[C@]4(C)[C@H]3CC[C@]12C)C(C)C [BETA-SITOSTENONE] |
| 0.11 | C=C(C)[C@@H](CC=C(C)C)C[C@@]12C[C@@H](CC=C(C)C)C(C)(C)[C@]3(C=CC(C)(C)OC3=C(C(=O)c3ccccc3)C1=O)C2=O [GARCIMULTIFLORONE B] |
| > 30 | COc1cc2ccc(=O)oc2cc1OC [SCOPARONE] |
| 7.21 | C=C(C)[C@@H](CC=C(C)C)C[C@@]12C[C@H]3C[C@@H](C(C)(C)O)[C@](C(=O)c4ccccc4)(C1=O)C(=O)[C@@](CC(O)C(C)(C)O)(C2=O)C3(C)C (some centres not stated) [GARCIMULTIFLORONE C] |
| > 30 | CC(C)=CCC/C(C)=C/CC/C(C)=C/CC/C=C(\C)CC/C=C(\C)CCC=C(C)C [SQUALENE] |
| 5.58 | CC(C)=CCC1=C2OC(C)(C)[C@@H](CC=C(C)C)C[C@@]23C[C@@H](CC=C(C)C)C(C)(C)[C@@](C(=O)c2ccccc2)(C1=O)C3=O [GARCIMULTIFLORONE A] |
| 0.4 | C=C(C)[C@@H](CC=C(C)C)C[C@@]12C[C@@H](CC=C(C)C)C(C)(C)[C@]3(C=CC(C)(C)OC3=C(C(=O)c3cccc(O)c3)C1=O)C2=O [13-HYDROXYGARCIMULTIFLORONE B] |
| 0.88 | CC(C)=CC[C@H]1C[C@@]23C[C@@H](CC=C(C)C)C(C)(C)[C@@](CC=C(C)C)(C(=O)C(C(=O)c4ccccc4)=C2OC1(C)C)C3=O |
| 14.8 | CC(C)=CCC/C(C)=C/CC/C(C)=C/CC[C@]1(C)CCc2cc(O)cc(C)c2O1 [DELTA-TOCOTRIENOL] |

| SMILES | IC50 [µM] |
| --- | --- |
| c1ccc2c(c1)[I+]c1ccccc1-2 [DIPHENYLENEIODONIUM] | 1.7 |
